A selection: hits, their analogues and other compounds. The true share with any hit is near 1.5%.
CXCR6 block = inhibitors of human CXCR6 receptor | CHO-K1 PathHunter CXCR6 beta-arrestin, luminescence | inhibition, % at 20 µM | 360,000 compounds, 0.36% hits | AID 602244; in the data active = inhibition above about 34%, passing the limit was not always enough;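 note: antagonist mode with CXCL16 agonist at 10 nM final; 0% = 10 nM CXCL16 with DMSO and 100% = unstimulated wells without agonist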
Target sequence (O00574 whole entry, looked up): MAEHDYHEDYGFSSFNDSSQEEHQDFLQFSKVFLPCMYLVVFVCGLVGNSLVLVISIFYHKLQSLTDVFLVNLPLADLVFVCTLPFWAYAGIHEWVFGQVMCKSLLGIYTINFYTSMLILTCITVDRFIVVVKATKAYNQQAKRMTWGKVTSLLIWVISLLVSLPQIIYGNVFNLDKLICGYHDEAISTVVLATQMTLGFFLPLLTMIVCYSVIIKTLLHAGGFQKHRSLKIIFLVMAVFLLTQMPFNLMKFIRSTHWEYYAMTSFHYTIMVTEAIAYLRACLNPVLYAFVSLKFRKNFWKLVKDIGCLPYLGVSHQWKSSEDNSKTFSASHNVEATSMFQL
CCR6 antagonist = blocks CCL20-driven beta-arrestin recruitment at human CCR6; AID 493098; P51684; inhibition, % at 20 µM; 340,000 compounds, 0.49% hits; CHO-K1 CCR6 PathHunter beta-arrestin, luminescence, CCL20-stimulated;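 active = compounds whose inhibition of the agonist-driven luminescence signal at 20 µM reaches about 50%, limit read from the data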;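 note: cells stimulated with CCL20 at 14 nM final; plate controls were DMSO with CCL20 for no effect and DMSO without agonist for full effect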
APJ agonist = APJ receptor agonism | CHO-K1 APJ PathHunter beta-arrestin, luminescence; 0% DMSO wells, 100% apelin | activation, % at 20 µM | 330,000 compounds, 0.11% hits | AID 2520;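 active = activation more than six SD over the plate average, tested at 20 µM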;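 note: 0% = DMSO alone and 100% = apelin-13 at 10 nM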
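Test system – PathHunter CHO-K1 APJ (AGTRL-1) beta-arrestin reporter cells · Input – 1000 cells/well · Compound – single test compound dose, 20 µM final, 1% DMSO · Times – compound stimulation 90 min at 25 °C, detection 60 min · Technique – beta-gal luminescence · Read-out basis – APJ–arrestin association signal · Control set – negative DMSO alone, positive Apelin-13 at 10 nM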
APJ antag = antagonists of human APJ apelin receptor | P35414 | CHO-K1 APJ beta-arrestin complementation, luminescence | inhibition, % at 20 µM | 330,000 compounds, 0.32% hits;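 active = inhibition above about 40% at 20 µM, limit read from the data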;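 note: cells challenged with 10 nM apelin-13 agonist together with compound; plate controls were apelin-13 plus DMSO wells for no effect and DMSO wells lacking apelin-13 for full effect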
EBI2 antag = EBI2 (human) antagonism. EBI2 beta-arrestin recruitment, luminescence, 7a,25-OHC stimulated. 360,000 compounds, 0.81% hits. inhibition, % at 5 µM; in the data active = inhibition above about 38%;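 note: enzyme fragment complementation signal reports receptor beta-arrestin coupling in cells; 0% = agonist plus DMSO wells and 100% = wells without agonist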
Numbers without * were called inactive; . = no result shown.

SMILES	CXCR6 block	CCR6 antagonist	APJ agonist	APJ antag	EBI2 antag
CCOc1ccc(S(=O)(=O)NCCC(=O)OCC(=O)c2ccc(NC(C)=O)cc2)cc1	-27	-8	5	12	-2
O=C(c1cc2c(s1)CCCC2)N1CCN(c2ccccc2)CC1	0	4	-2	-2	1
Cn1cc(C2=C(c3ccc(Cl)cc3Cl)C(=O)NC2=O)c2ccccc21	15	39	-4	15	49*
Cc1ccc(C2=NS(=O)(=O)N(C)C(C(=O)NCc3ccccc3)=C2)cc1	0	11	-3	1	-3
O=c1c2c([N+](=O)[O-])cc([N+](=O)[O-])cc2sn1-c1ccc(Br)cc1	22	50*	0	-51	78*
Cc1cccc2c1NC(=O)C21N2CCCC2C(C(=O)c2ccc3ccccc3c2)C12C(=O)Nc1ccccc12 (stereo unspecified)	.	2	-2	-9	.
Cc1ccc(Nc2c(-c3ccccn3)nc3cc(C)ccn23)cc1	40*	57*	-4	39	7
CC(CCC(C)C(C)(C)C)[C@@H]1CC[C@H]2C3C[C@H](OS(O)(=S)=S)[C@H]4C[C@H](OS(O)(=S)=S)[C@@H](OS(O)(=S)=S)C[C@]4(C)[C@H]3CC[C@]12C (stereo partly specified) (tested in a mixture with another compound)	20	57*	6	10	-12
COc1cc(/C=N/N=C2/C(=O)Nc3ccccc32)cc(OC)c1O	9	61*	-6	34	-26
Cc1cc(C)nc(N/N=C/c2cc(Br)ccc2O)n1	44*	44	-3	3	1
Cc1cc(/C=C\c2ccc3cc(N(C)C)ccc3[n+]2C)c(C)n1-c1ccccc1	22	51*	14	11	-8
COC(=O)c1sc(NC(=S)NC(=O)c2ccccc2C)nc1C	22	8	-2	7	-6
CCN(CC(=O)Nc1ccccc1C(F)(F)F)C(=O)c1ccc(-n2nc(C)c(CCC(=O)OC)c2C)cc1	5	11	.	.	-7
C=C(CN(C)C)C(=O)c1cc(OC)c(OC)cc1OC	38*	63*	.	.	13
O=C(NC(c1ccccc1)c1ccc2ccccc2n1)C1CCN(CCOc2ccc(Cl)cc2Cl)CC1 (stereo unspecified)	10	.	.	.	40
COc1cc([N+](=O)[O-])cc(/C=N/NC(=O)C(C)Nc2cccc3ccccc23)c1O (stereo unspecified)	56*	48	0	-50	56*
Cc1cc(C)c2oc(C(=O)N3CCN(C)CC3)cc(=O)c2c1	-1	17	-1	-7	-1
CCCCCN(C(=O)CCC(=O)OCC(=O)N1CCC(C)CC1)c1c(N)n(CCCC)c(=O)[nH]c1=O	-4	2	2	-2	-5
Cc1cc(C(=O)NCC(c2ccco2)N2CCCC2)c2ccccc2n1 (stereo unspecified)	3	1	-1	-5	-15
COc1ccc(N2C(=O)CC(Sc3nnnn3-c3ccc(F)cc3)C2=O)cc1 (stereo unspecified)	102*	96*	-2	-34	-1
O=c1[nH]nc(CNc2ccc(C(F)(F)F)cc2)c2ccccc12	-8	12	3	19	21
CS(=O)(=O)c1ncc(Cl)c(C(=O)Nc2ccc3ccccc3c2)n1	70*	81*	.	.	57*
COc1ccc(NC(=O)N2CCCC(c3nc(-c4ccc(C(C)C)cc4)no3)C2)cc1 (stereo unspecified)	10	4	3	-24	72*
COc1ccc(-c2cc(NC=O)c3ncc(-c4cccc(C(=O)NCCN(C)C)c4)n3c2)c(OC)c1	-3	.	.	.	0
O=C(N/N=C/c1cc(Br)cc(Br)c1O)c1cccc(N2CCCC2=O)c1	-20	54*	0	-23	5
SMILES	CXCR6 block	CCR6 antagonist	APJ agonist	APJ antag	EBI2 antag
CN(C)S(=O)(=O)c1ccc(C(=O)Nc2ccc3c(c2)CCC3)cc1	9	7	-1	8	56*
C[C@@H](NC(=O)[C@@H]1CCCN1C(=O)[C@@H]1CCCN1C(=O)c1cccc2ccccc12)c1ccccc1	-2	.	.	.	-8
CCOc1cc(/C=C2\CCCc3c2nc2ccccc2c3C(=O)O)ccc1OC	-11	-5	9	-68	-6
Cc1ccc(-c2cc(-c3ccc(Cl)cc3)c(C#N)c(N)n2)o1	8	86*	-4	-19	-1
Cc1nc2ccc(C(=O)N/N=C/c3cc([N+](=O)[O-])ccc3O)cc2[nH]1	10	59*	-3	20	2
CCC(C)[C@@H](NC(=O)OC(C)(C)C)c1nnc(S(=O)(=O)Cc2cccc(C)c2)o1 (stereo partly specified)	53*	38	.	.	-5
Cc1ccc(-n2c(Cl)c(Cl)nc(Cl)c2=O)cc1	61*	82*	.	.	52*
O=C(c1cccs1)c1no[n+]([O-])c1C(=O)c1cccs1	-11	4	30*	-7	4
O=C(Cc1c[nH]c2ccccc12)NCc1ccc(Cl)cc1	4	2	0	-5	32
COc1ccc(CCNC(=O)C2CCN(C(=O)c3ccccc3)CC2)cc1	.	57*	-3	5	.
CN1C(=O)OC(C)(CCc2ccccc2)C1(C)O (stereo unspecified)	-1	4	-2	-13	-1
COc1ccc(C(=O)NCCS(=O)(=O)N2CCc3ccccc3C2)cc1	8	1	1	-54	-15
CC1(C)c2[nH]c3ccccc3c2C[C@@H]2C(=O)N(c3cc(F)ccc3F)C(=O)N21	0	7	1	-67	11
CC(C)COC(=O)N1CCCCC1c1cc(C(=O)N2CCOCC2)no1 (stereo unspecified)	0	.	.	.	-1
Cc1c(C(=O)Nc2nccs2)sc2nc(-c3cccs3)cc(C(F)(F)F)c12	33	53*	-6	29	-13
O=C(CCC(=O)N(CC(=O)NC1CCCC1)Cc1ccccc1Cl)Nc1nccs1	6	8	1	5	1
O=C(CC(c1ccccc1)c1cc(Cl)ccc1O)NCCCN1CCOCC1 (stereo unspecified)	-9	10	-3	-1	-11
CC(=O)N1CCCc2cc(S(=O)(=O)N3CCCC(C)C3)ccc21 (stereo unspecified)	2	2	-3	16	-2
N#Cc1cc(Oc2cccc3cccnc23)c(-n2nnc3ccccc32)cc1C#N	-5	11	3	-9	79*
c1cnc2ccc3ncccc3c2c1	-9	-3	-1	-3	-8
CCOCCCNC(=O)c1ccc(N2CC3CC(C2)c2cccc(=O)n2C3)c(NC(=O)Nc2cccc(OC)c2)c1 (stereo unspecified)	1	7	-1	0	1
N#Cc1ccccc1S(=O)(=O)N1CCN(C(=O)C2CCC2)CC1	-3	-6	2	-27	-1
O=C(NC(=S)N(CCCCO)C1CCCCC1)c1sc2ccccc2c1Cl	18	67*	-5	31	4
Cc1ccc(C(c2cc(Cl)c3cccnc3c2O)N2CCN(C)CC2)cc1 (stereo unspecified)	33	57*	-3	30	0

Compound activity deposited in PubChem by Sanford-Burnham Center for Chemical Genomics.
